In ChEMBL document CHEMBL5247578, “Effective synthesis of benzimidazoles-imidazo[1,2-a]pyrazine conjugates: A comparative study of mono-and bis-benzimidazoles for antitumor activity” (Eur J Med Chem, 2019):

Experiments:
[1] = n-Octanol/phosphate buffer partition coefficient, logP of the compound at pH 7.4 incubated for 85 mins by shake-flask method; format: physicochemical
How it was run: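 Octanol–water partition by shake-flask: n-octanol with 0.15 M phosphate buffer pH 7.4 at 10:1 volumes. Buffer-phase absorbance read before mixing, then shaken 50 min and centrifuged at 2500 rpm for 35 min. Buffer absorbance read again; P = (Ai−Af)/Af × Vw/Vo.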

[2] = tested on: K562; assay: Antiproliferative activity against human K562 cells assessed as cell growth inhibition at 10 uM incubated for 48 hrs by sulforhodamine B assay relative to control; format: functional
How it was run: (§1)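 NCI-60 single-dose screen at 10^-5 M. Cells grown in RPMI 1640 with 5% FBS and 2 mM L-glutamine, plated at 5,000–40,000 cells/well, and preincubated 24 h. Drug (DMSO stock) added and incubated 48 h at 37 °C, 5% CO2. Adherent cells fixed with cold TCA, stained with 0.4% SRB in 1% acetic acid, dye solubilized in 10 mM trizma base, A515 read. Percent growth taken against time-zero and untreated control.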

[3] = tested on: RPMI-8226; assay: Antiproliferative activity against human RPMI-8226 cells assessed as cell growth inhibition at 10 uM incubated for 48 hrs by sulforhodamine B assay relative to control; format: functional; how it was run: as §1
[4] = tested on: OVCAR-8; assay: Antiproliferative activity against human OVCAR-8 cells assessed as cell growth inhibition at 10 uM incubated for 48 hrs by sulforhodamine B assay relative to control; format: functional; how it was run: as §1
[5] = tested on: SNB-19; assay: Antiproliferative activity against human SNB-19 cells assessed as cell growth inhibition at 10 uM incubated for 48 hrs by sulforhodamine B assay relative to control; format: functional; how it was run: as §1
[6] = tested on: CCRF-CEM; assay: Antiproliferative activity against human CCRF-CEM cells assessed as cell growth inhibition at 10 uM incubated for 48 hrs by sulforhodamine B assay relative to control; format: functional
How it was run: (§2)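 Single-dose NCI-60 prescreen at 10^-5 M. Cells in RPMI 1640 with 5% FBS and 2 mM L-glutamine, seeded 5,000–40,000 cells/well with 24 h preincubation, then drug exposure for 48 h at 37 °C under 5% CO2. Growth read by SRB staining of TCA-fixed cells at 515 nm against time-zero and untreated controls. Negative growth values denote cell kill.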

[7] = tested on: UO-31; assay: Antiproliferative activity against human UO-31 cells assessed as cell growth inhibition at 10 uM incubated for 48 hrs by sulforhodamine B assay relative to control; format: functional; how it was run: as §1
[8] = tested on: HCT-15; assay: Antiproliferative activity against human HCT-15 cells assessed as cell growth inhibition at 10 uM incubated for 48 hrs by sulforhodamine B assay relative to control; format: functional
How it was run: (§3)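 NCI-60 one-dose prescreen at 10^-5 M. Cells grown in RPMI 1640 with 5% FBS and 2 mM glutamine, preincubated 24 h, then exposed 48 h at 37 °C. Adherent lines TCA-fixed, SRB-stained, A515 read. Growth percent relative to time-zero and control; negative values mean cell kill.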

[9] = tested on: PC-3; assay: Antiproliferative activity against human PC-3 cells assessed as cell growth inhibition at 10 uM incubated for 48 hrs by sulforhodamine B assay relative to control; format: functional; how it was run: as §1
[10] = tested on: SNB-75; assay: Antiproliferative activity against human SNB-75 cells assessed as cell growth inhibition at 10 uM incubated for 48 hrs by sulforhodamine B assay relative to control; format: functional; how it was run: as §1
[11] = tested on: HL-60; assay: Antiproliferative activity against human HL-60 cells assessed as cell growth inhibition at 10 uM incubated for 48 hrs by sulforhodamine B assay relative to control; format: functional; how it was run: as §3
[12] = tested on: MCF7; assay: Antiproliferative activity against human MCF7 cells assessed as cell growth inhibition at 10 uM incubated for 48 hrs by sulforhodamine B assay relative to control; format: functional; how it was run: as §1
[13] = tested on: T47D; assay: Antiproliferative activity against human T47D cells assessed as cell growth inhibition at 10 uM incubated for 48 hrs by sulforhodamine B assay relative to control; format: functional; how it was run: as §1
[14] = tested on: KM12; assay: Antiproliferative activity against human KM12 cells assessed as cell growth inhibition at 10 uM incubated for 48 hrs by sulforhodamine B assay relative to control; format: functional; how it was run: as §1
[15] = tested on: SF-268; assay: Antiproliferative activity against human SF-268 cells assessed as cell growth inhibition at 10 uM incubated for 48 hrs by sulforhodamine B assay relative to control; format: functional; how it was run: as §1
[16] = tested on: UACC-62; assay: Antiproliferative activity against human UACC-62 cells assessed as cell growth inhibition at 10 uM incubated for 48 hrs by sulforhodamine B assay relative to control; format: functional; how it was run: as §1
[17] = tested on: MOLT-4; assay: Antiproliferative activity against human MOLT-4 cells assessed as cell growth inhibition at 10 uM incubated for 48 hrs by sulforhodamine B assay relative to control; format: functional; how it was run: as §1
[18] = tested on: A549; assay: Antiproliferative activity against human A549 cells assessed as cell growth inhibition at 10 uM incubated for 48 hrs by sulforhodamine B assay relative to control; format: functional; how it was run: as §2
[19] = tested on: NCI-H522; assay: Antiproliferative activity against human NCI-H522 cells assessed as cell growth inhibition at 10 uM incubated for 48 hrs by sulforhodamine B assay relative to control; format: functional; how it was run: as §1
[20] = tested on: SK-MEL-5; assay: Antiproliferative activity against human SK-MEL-5 cells assessed as cell growth inhibition at 10 uM incubated for 48 hrs by sulforhodamine B assay relative to control; format: functional; how it was run: as §1
[21] = tested on: U-251; assay: Antiproliferative activity against human U-251 cells assessed as cell growth inhibition at 10 uM incubated for 48 hrs by sulforhodamine B assay relative to control; format: functional; how it was run: as §1
[22] = tested on: MDA-MB-231; assay: Antiproliferative activity against human MDA-MB-231 cells assessed as cell growth inhibition at 10 uM incubated for 48 hrs by sulforhodamine B assay relative to control; format: functional; how it was run: as §1
[23] = tested on: EKVX; assay: Antiproliferative activity against human EKVX cells assessed as cell growth inhibition at 10 uM incubated for 48 hrs by sulforhodamine B assay relative to control; format: functional; how it was run: as §3
[24] = tested on: SR; assay: Antiproliferative activity against human SR cells assessed as cell growth inhibition at 10 uM incubated for 48 hrs by sulforhodamine B assay relative to control; format: functional; how it was run: as §1
[25] = tested on: HCT-116; assay: Antiproliferative activity against human HCT-116 cells assessed as cell growth inhibition at 10 uM incubated for 48 hrs by sulforhodamine B assay relative to control; format: functional; how it was run: as §3
[26] = tested on: ACHN; assay: Antiproliferative activity against human ACHN cells assessed as cell growth inhibition at 10 uM incubated for 48 hrs by sulforhodamine B assay relative to control; format: functional; how it was run: as §2
[27] = tested on: LOX IMVI; assay: Antiproliferative activity against human LOX IMVI cells assessed as cell growth inhibition at 10 uM incubated for 48 hrs by sulforhodamine B assay relative to control; format: functional; how it was run: as §1
[28] = tested on: HT-29; assay: Antiproliferative activity against human HT-29 cells assessed as cell growth inhibition at 10 uM incubated for 48 hrs by sulforhodamine B assay relative to control; format: functional; how it was run: as §1
[29] = tested on: SN12C; assay: Antiproliferative activity against human SN12C cells assessed as cell growth inhibition at 10 uM incubated for 48 hrs by sulforhodamine B assay relative to control; format: functional; how it was run: as §1
[30] = tested on: NCI-H460; assay: Antiproliferative activity against human NCI-H460 cells assessed as cell growth inhibition at 10 uM incubated for 48 hrs by sulforhodamine B assay relative to control; format: functional; how it was run: as §1
[31] = tested on: NCI-H226; assay: Antiproliferative activity against human NCI-H226 cells assessed as cell growth inhibition at 10 uM incubated for 48 hrs by sulforhodamine B assay relative to control; format: functional; how it was run: as §1
[32] = tested on: NCI-H322M; assay: Antiproliferative activity against human NCI-H322M cells assessed as cell growth inhibition at 10 uM incubated for 48 hrs by sulforhodamine B assay relative to control; format: functional; how it was run: as §1
[33] = tested on: HOP-92; assay: Antiproliferative activity against human HOP-92 cells assessed as cell growth inhibition at 10 uM incubated for 48 hrs by sulforhodamine B assay relative to control; format: functional; how it was run: as §3

Cc1cccc(-c2cn3ccnc3c(-c3ccc4ncn(C5CCCCC5)c4c3)n2)c1
logD at 1.417 h [1]: 1.87

CCc1ccc(-c2cn3ccnc3c(-c3ccc4ncn(C5CCCCC5)c4c3)n2)cc1
logD at 1.417 h [1]: 1.66

FC(F)(F)c1cccc(-c2cn3ccnc3c(-c3ccc4ncn(C5CCCCC5)c4c3)n2)c1
inhibition at 10 µM [2]: 21.5% | inhibition at 10 µM [3]: 32.1% | inhibition at 10 µM [4]: 10.1% | inhibition at 10 µM [5]: 2.24% | inhibition at 10 µM [6]: 27.3% | inhibition at 10 µM [7]: 22.5% | inhibition at 10 µM [8]: 0.36% | inhibition at 10 µM [9]: 36.5% | inhibition at 10 µM [10]: 4.58% | inhibition at 10 µM [11]: 1.06% | inhibition at 10 µM [12]: 19.9% | inhibition at 10 µM [13]: 52.1% | inhibition at 10 µM [14]: 1.25% | inhibition at 10 µM [15]: 3.3% | inhibition at 10 µM [16]: 4.33% | inhibition at 10 µM [17]: 32.9% | inhibition at 10 µM [18]: 5.15% | inhibition at 10 µM [19]: 10.7% | inhibition at 10 µM [20]: 4.32% | inhibition at 10 µM [21]: 5.93% | inhibition at 10 µM [22]: 21.8% | inhibition at 10 µM [23]: 4.79% | inhibition at 10 µM [24]: 15.6% | inhibition at 10 µM [25]: 17.6% | inhibition at 10 µM [26]: 0.3% | inhibition at 10 µM [27]: 3.45% | inhibition at 10 µM [28]: 6.41% | inhibition at 10 µM [29]: 8.3% | logD at 1.417 h [1]: 1.72 | inhibition at 10 µM [30]: 4.38% | inhibition at 10 µM [31]: 1.55% | inhibition at 10 µM [32]: 5.83% | inhibition at 10 µM [33]: 8.38%
